From ChEMBL document CHEMBL1629526, “4-[1-(Substituted aryl/alkyl carbonyl)-benzoimidazol-2-yl]-benzenesulfonic acids: synthesis, antimicrobial activity, QSAR studies, and antiviral evaluation” (Eur J Med Chem, 2010)
Values after ≈ are worked out from the molar mass of the structure shown.

Tests used:
[1] = tested on: Vesicular stomatitis virus; assay: Antiviral activity against Vesicular stomatitis virus infected in human HeLa cells assessed as inhibition of virus induced cytopathicity after 2 to 4 days by MTS assay; format: functional, organism-based
[2] = tested on: Bacillus subtilis; assay: Antimicrobial activity against Bacillus subtilis after 24 hrs by tube dilution method; format: functional
Summary of the method: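 Serial dilutions in double-strength nutrient broth (I.P.) with ciprofloxacin as reference, tube dilution, incubated 37 °C for 24 h. MIC is the lowest concentration that inhibited growth.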

[3] = tested on: Human alphaherpesvirus 1; assay: Antiviral activity against Herpes simplex virus 1 KOS infected in HEL cells assessed as inhibition of virus induced cytopathicity after 2 to 4 days by MTS assay; format: functional, organism-based; settings: Human alphaherpesvirus 1, KOS
[4] = tested on: Aspergillus niger; assay: Antimicrobial activity against Aspergillus niger after 7 days by tube dilution method; format: functional; settings: 168 h
[5] = tested on: Influenza B virus; assay: Antiviral activity against Influenza B virus infected in MDCK cells assessed as inhibition of virus induced cytopathicity after 2 to 4 days by MTS assay; format: functional, organism-based
[6] = tested on: Punta Toro virus; assay: Antiviral activity against Punta Toro virus infected in african green monkey Vero cells assessed as inhibition of virus induced cytopathicity after 2 to 4 days by MTS assay; format: functional, organism-based
[7] = tested on: HeLa; assay: Cytotoxicity against human HeLa cells assessed as cell viability by MTS assay; format: cell-based; settings: hela
Summary of the method: (§1)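 Uninfected cultures were run in parallel with the antiviral assays. Viability was read by colorimetric formazan MTS assay.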

[8] = tested on: Influenza A virus; assay: Antiviral activity against Influenza A H3N2 virus subtype infected in MDCK cells assessed as inhibition of virus induced cytopathicity after 2 to 4 days by MTS assay; format: functional, organism-based
[9] = tested on: Coxsackievirus B4; assay: Antiviral activity against Coxsackie virus B4 infected in african green monkey Vero cells assessed as inhibition of virus induced cytopathicity after 2 to 4 days by MTS assay; format: functional, organism-based; settings: Enterovirus B
[10] = tested on: Influenza B virus; assay: Antiviral activity against Influenza B virus infected in MDCK cells assessed as inhibition of virus induced cytopathicity by visual scoring of CPE; format: functional, organism-based
[11] = tested on: Candida albicans; assay: Antimicrobial activity against Candida albicans after 48 hrs by tube dilution method; format: functional
[12] = tested on: Staphylococcus aureus; assay: Antimicrobial activity against Staphylococcus aureus after 24 hrs by tube dilution method; format: functional
[13] = tested on: Coxsackievirus B4; assay: Antiviral activity against coxsackievirus B4 infected in human HeLa cells assessed as inhibition of virus induced cytopathicity after 2 to 4 days by MTS assay; format: functional, organism-based; settings: Enterovirus B
[14] = tested on: Escherichia coli; assay: Antimicrobial activity against Escherichia coli after 24 hrs by tube dilution method; format: functional
[15] = tested on: Coxsackievirus B4; assay: Antiviral activity against coxsackievirus B4 infected in human HeLa cells assessed as inhibition of virus induced cytopathicity by visual scoring of CPE; format: functional, organism-based; settings: Enterovirus B
[16] = Cytotoxicity against MDCK cells assessed as altered cell morphology; format: cell-based, Canis lupus familiaris; settings: dog
Summary of the method: (§2)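 Uninfected cell cultures run alongside the antiviral assays, exposed to serial compound dilutions and incubated at 37 °C for 2–4 days. Toxicity was scored microscopically and reported as the minimum cytotoxic concentration (MCC), the lowest concentration causing a detectable change in normal cell morphology.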

[17] = tested on: Respiratory syncytial virus; assay: Antiviral activity against Respiratory syncytial virus infected in human HeLa cells assessed as inhibition of virus induced cytopathicity after 2 to 4 days by MTS assay; format: functional, organism-based
[18] = tested on: MDCK; assay: Cytotoxicity against MDCK cells assessed as cell viability by MTS assay; format: cell-based, Canis lupus familiaris; settings: dog, mdck; summary of the method: as §1
[19] = tested on: Vesicular stomatitis virus; assay: Antiviral activity against Vesicular stomatitis virus infected in human HeLa cells assessed as inhibition of virus induced cytopathicity by visual scoring of CPE; format: functional, organism-based
[20] = tested on: Human alphaherpesvirus 1; assay: Antiviral activity against thymidine kinase deficient acyclovir-resistant Herpes simplex virus 1 KOS infected in HEL cells assessed as inhibition of virus induced cytopathicity after 2 to 4 days by MTS assay; format: functional, organism-based; settings: Human alphaherpesvirus 1, KOS
[21] = tested on: Respiratory syncytial virus; assay: Antiviral activity against Respiratory syncytial virus infected in human HeLa cells assessed as inhibition of virus induced cytopathicity by visual scoring of CPE; format: functional, organism-based
[22] = Cytotoxicity against human HeLa cells assessed as altered cell morphology; format: cell-based; summary of the method: as §2
[23] = tested on: Sindbis virus; assay: Antiviral activity against Sindbis virus infected in african green monkey Vero cells assessed as inhibition of virus induced cytopathicity after 2 to 4 days by MTS assay; format: functional, organism-based
[24] = tested on: Feline coronavirus; assay: Antiviral activity against Feline coronavirus infected in cat CRFK cells assessed as inhibition of virus induced cytopathicity after 2 to 4 days by MTS assay; format: functional, organism-based; settings: Alphacoronavirus 1, CRFK
[25] = tested on: Mammalian orthoreovirus 1; assay: Antiviral activity against Reovirus 1 virus infected in african green monkey Vero cells assessed as inhibition of virus induced cytopathicity after 2 to 4 days by MTS assay; format: functional, organism-based; settings: Mammalian orthoreovirus 1, Vero
[26] = tested on: Influenza A virus; assay: Antiviral activity against Influenza A H3N2 virus subtype infected in MDCK cells assessed as inhibition of virus induced cytopathicity by visual scoring of CPE; format: functional, organism-based
[27] = tested on: Human respirovirus 3; assay: Antiviral activity against parainfluenza-3 virus infected in african green monkey Vero cells assessed as inhibition of virus induced cytopathicity after 2 to 4 days by MTS assay; format: functional, organism-based; settings: Human respirovirus 3, Vero
[28] = Cytotoxicity against african green monkey Vero cells assessed as altered cell morphology; format: cell-based; settings: chlorocebus sabaeus; summary of the method: as §2
[29] = tested on: Felid alphaherpesvirus 1; assay: Antiviral activity against Feline herpesvirus 1 infected in cat CRFK cells assessed as inhibition of virus induced cytopathicity after 2 to 4 days by MTS assay; format: functional, organism-based; settings: Felid alphaherpesvirus 1, CRFK
[30] = tested on: Vesicular stomatitis virus; assay: Antiviral activity against Vesicular stomatitis virus infected in HEL cells assessed as inhibition of virus induced cytopathicity after 2 to 4 days by MTS assay; format: functional, organism-based
[31] = tested on: Vaccinia virus; assay: Antiviral activity against Vaccinia virus infected in HEL cells assessed as inhibition of virus induced cytopathicity after 2 to 4 days by MTS assay; format: functional, organism-based; settings: Orthopoxvirus vaccinia
[32] = Cytotoxicity against cat CRFK cells assessed as cell viability by MTS assay; format: cell-based, Felis catus; settings: crfk; summary of the method: as §1
[33] = Cytotoxicity against human HEL cells assessed as altered cell morphology; format: cell-based; summary of the method: as §2
[34] = tested on: Human alphaherpesvirus 2; assay: Antiviral activity against Herpes simplex virus 2 G infected in HEL cells assessed as inhibition of virus induced cytopathicity after 2 to 4 days by MTS assay; format: functional, organism-based; settings: Human alphaherpesvirus 2, strain G

SMILES | EC50 [1] [µg/mL] | MBC [2] [µg/mL] | EC50 [3] [µg/mL] | MFC [4] [µg/mL] | EC50 [5] [µg/mL] | EC50 [6] [µg/mL] | CC50 [7] [µg/mL] | EC50 [8] [µg/mL] | EC50 [9] [µg/mL] | EC50 [10] [µg/mL] | MFC [11] [µg/mL] | MBC [12] [µg/mL] | EC50 [13] [µg/mL] | MBC [14] [µg/mL] | EC50 [15] [µg/mL] | MCC [16] [µg/mL] | EC50 [17] [µg/mL] | CC50 [18] [µg/mL] | EC50 [19] [µg/mL] | EC50 [20] [µg/mL] | other results
Cc1ccccc1C(=O)n1c(-c2ccc(S(=O)(=O)O)cc2)nc2ccccc21 | > 100 | > 50 | > 100 | > 50 | > 100 | > 100 | > 100 | > 100 | > 100 | > 100 | 50 (≈ 127 µM) | 6.25 (≈ 15.9 µM) | > 100 | 3.12 (≈ 7.95 µM) | > 100 | > 100 | > 100 | > 100 | > 100 | > 100 | EC50 [21]: > 100 µg/mL; MCC [22]: > 100 µg/mL; EC50 [23]: > 100 µg/mL; EC50 [24]: > 100 µg/mL; EC50 [25]: > 100 µg/mL; EC50 [26]: > 100 µg/mL; EC50 [27]: > 100 µg/mL; MCC [28]: > 100 µg/mL; EC50 [29]: > 100 µg/mL; EC50 [30]: > 100 µg/mL; EC50 [31]: > 100 µg/mL; CC50 [32]: > 100 µg/mL; MCC [33]: > 100 µg/mL; EC50 [34]: > 100 µg/mL
O=C(c1ccccc1Cl)n1c(-c2ccc(S(=O)(=O)O)cc2)nc2ccccc21 | > 100 | > 50 | > 100 | > 50 | > 100 | > 100 | > 100 | > 100 | > 100 | > 100 | > 50 | 25 (≈ 60.6 µM) | > 100 | 1.56 (≈ 3.78 µM) | > 100 | > 100 | > 100 | > 100 | > 100 | > 100 | EC50 [21]: > 100 µg/mL; MCC [22]: > 100 µg/mL; EC50 [23]: > 100 µg/mL; EC50 [24]: > 100 µg/mL; EC50 [25]: > 100 µg/mL; EC50 [26]: > 100 µg/mL; EC50 [27]: > 100 µg/mL; MCC [28]: > 100 µg/mL; EC50 [29]: > 100 µg/mL; EC50 [30]: > 100 µg/mL; EC50 [31]: > 100 µg/mL; CC50 [32]: > 100 µg/mL; MCC [33]: > 100 µg/mL; EC50 [34]: > 100 µg/mL
O=C(c1ccc(Cl)cc1)n1c(-c2ccc(S(=O)(=O)O)cc2)nc2ccccc21 | > 100 | > 50 | > 100 | > 50 | > 100 | > 100 | > 100 | > 100 | > 100 | > 100 | > 50 | 25 (≈ 60.6 µM) | > 100 | 1.56 (≈ 3.78 µM) | > 100 | > 100 | > 100 | > 100 | > 100 | > 100 | EC50 [21]: > 100 µg/mL; MCC [22]: > 100 µg/mL; EC50 [23]: > 100 µg/mL; EC50 [24]: > 100 µg/mL; EC50 [25]: > 100 µg/mL; EC50 [26]: > 100 µg/mL; EC50 [27]: > 100 µg/mL; MCC [28]: > 100 µg/mL; EC50 [29]: > 100 µg/mL; EC50 [30]: > 100 µg/mL; EC50 [31]: > 100 µg/mL; CC50 [32]: > 100 µg/mL; MCC [33]: > 100 µg/mL; EC50 [34]: > 100 µg/mL
